Experiments:
[1] = folding enthalpy; higher = less favourable; fluorescence melt of hairpins on a sequencing array, two-state fit; settings: sodium 0.088 M
In short: (§1)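 With Cy3 and quencher oligos annealed, library hairpins on a sequenced MiSeq flow cell were imaged for Cy3 fluorescence in 50 mM Na-HEPES pH 8.0, 25 mM NaCl, in 2.5 °C steps up to 60 °C. Melting temperature and folding enthalpy were derived from bootstrapped two-state fits of signals normalised to pre-quench Cy3 and to control constructs. Four replicates were combined by inverse variance, with fitted temperatures raised by 9.35 °C to match UV melts.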

[2] = melting temperature; fluorescence melt of hairpins on a sequencing array, two-state fit, raised by 9.35 °C to match UV melts; settings: sodium 0.088 M
In short: as §1

Sequence	folding enthalpy [1]	Tm [2]
GCAATGCGAAAGCTCTGC (((..((....))..)))	-16.1 kcal/mol	37.2 °C
GCAATGCGAAAGCTTAGC ((.(.((....)).).))	-15.9 kcal/mol	36.4 °C
GCAATGGAAACATTGC ((((((....))))))	-42.1 kcal/mol	58.1 °C
GCAATGGGAAACCACTGC (((.(((....))).)))	-28.6 kcal/mol	39.1 °C
GCAATTCGAAAGAACTGC (((.(((....))).)))	-31.4 kcal/mol	43.4 °C
GCACAACGAAAGTTTGC (((.(((....))))))	-25.6 kcal/mol	44.5 °C
GCACAACGAAAGTTTTGC (((.(((....))).)))	-37.7 kcal/mol	46.9 °C
GCACAAGAAATTGTGC ((((((....))))))	-36 kcal/mol	57.3 °C
GCACAAGGAAACTTATGC (((.(((....))).)))	-18.7 kcal/mol	29.4 °C
GCACAAGGAAACTTGCGC ((.((((....)))).))	-37.9 kcal/mol	48.4 °C
GCACACCCGAAAGGGTGC (((..(((....))))))	-5.94 kcal/mol	38.6 °C
GCACACGAAAGTGATTGC ((((((....)))..)))	-18.5 kcal/mol	39.8 °C
GCACACGAAAGTGTTGC ((((((....))).)))	-32.5 kcal/mol	53.8 °C
GCACACGGAAACGCATGC (((..((....))..)))	-12.7 kcal/mol	26.4 °C
GCACACGGAAACGCGTGC ((((.((....)).))))	-47.3 kcal/mol	57 °C
GCACACGGAAACGTGCGC ((.((((....)))).))	-42.2 kcal/mol	60.5 °C
GCACAGCGAAAGCAGGGC ((.(.((....)).).))	-25.8 kcal/mol	62.5 °C
GCACAGCGAAAGCCGGGC ((.(.((....)).).))	-22.4 kcal/mol	55.7 °C
GCACAGCGAAAGCCTTGC (((..((....))..)))	-8.82 kcal/mol	39 °C

Sequence	folding enthalpy [1]	Tm [2]
GCACAGCGAAAGCGATGC (((..((....))..)))	-15.8 kcal/mol	51.6 °C
GCACAGCGAAAGCTAAGC ((..(((....)))..))	-12.1 kcal/mol	40.4 °C
GCACAGCGAAAGCTCAGC ((..(((....)))..))	-10.5 kcal/mol	33.9 °C
GCACAGCGAAAGCTCTGC (((.(((....))).)))	-25.6 kcal/mol	40.6 °C
GCACATACGAAAGTATGC (((..(((....))))))	-9.91 kcal/mol	35.4 °C
GCACATCGAAAGATTTGC (((.(((....))).)))	-36.1 kcal/mol	45.2 °C
GCACCAGGAAACTGATGC (((.(((....))).)))	-28.6 kcal/mol	45 °C
GCACCCGAAAGGGATTGC ((((((....)))..)))	-18 kcal/mol	42.3 °C
GCACCCGAAAGGGCTTGC ((((((....)))..)))	-14.9 kcal/mol	46.6 °C
GCACCCGAAAGGGGATGC ((((((....)))..)))	-19.6 kcal/mol	50.8 °C
GCACCCGGAAACGAGCGC ((.(.((....)).).))	-29.2 kcal/mol	34.7 °C
GCACCCGGAAACGGACGC ((..(((....)))..))	-19.6 kcal/mol	38.7 °C
GCACCGACGAAAGTCTGC (((..(((....))))))	-16.7 kcal/mol	35.3 °C
GCACCGCGAAAGCCATGC (((..((....))..)))	-9.79 kcal/mol	28.6 °C
GCACCGCGAAAGCGTAGC ((..(((....)))..))	-12.3 kcal/mol	41.2 °C
GCACCGCGAAAGCGTGGC ((..(((....)))..))	-16.5 kcal/mol	56.1 °C
GCACCGCGAAAGCGTTGC (((.(((....))).)))	-42.6 kcal/mol	56.3 °C
GCACCGCGAAAGCTATGC (((..((....))..)))	-12.8 kcal/mol	31.1 °C

Source: the array DNA melting data of Ke et al. (doi:10.1101/2024.01.08.574731)
